Assay results from ChEMBL document CHEMBL4402570, “Discovery and Optimization of Novel Pyrazolopyrimidines as Potent and Orally Bioavailable Allosteric HIV-1 Integrase Inhibitors” (J Med Chem, 2020).

Legend:
[1] = Tmax in Sprague-Dawley rat at 1 mg/kg, iv infusion for 10 mins or 5 mg/kg, po administered via gavage by LC-MS/MS analysis; assay type: ADME, organism-based; settings: in vivo
Method in brief: (§1)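 Rats given iv via implanted venous cannula as 10 min infusion, or oral gavage after overnight fast; vehicle 10% dimethylacetamide/90% PEG400 for both routes. Plasma from venous-port blood, treated with CH3CN containing internal standard, analysed by LC-MS/MS; oral plasma levels followed 24 h after 5 mg/kg. Parameters by noncompartmental analysis of concentration-time data.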

[2] = Cytotoxicity against human MT2 cells measured after 4 days by XTT assay; assay type: cell-based
Method in brief: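 MT-2 cell viability measured by XTT after 4 days of compound exposure, run in parallel with the antiviral assay; CC50 from n ≥ 2 determinations.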

[3] = Clearance in Sprague-Dawley rat at 1 mg/kg, iv infusion for 10 mins or 5 mg/kg, po administered via gavage by LC-MS/MS analysis; assay type: ADME, organism-based; settings: in vivo; method in brief: as §1
[4] = Half life in Sprague-Dawley rat at 1 mg/kg, iv infusion for 10 mins or 5 mg/kg, po administered via gavage by LC-MS/MS analysis; assay type: ADME, organism-based; settings: in vivo; method in brief: as §1
[5] = AUC (0 to 24 hrs) in Sprague-Dawley rat at 1 mg/kg, iv infusion for 10 mins or 5 mg/kg, po administered via gavage by LC-MS/MS analysis; assay type: ADME, organism-based; settings: in vivo; method in brief: as §1
[6] = Therapeutic index, ratio of CC50 for human MT2 cells to EC50 for HIV1 NL4-3 infected in human MT2 cells; assay type: toxicity, cell-based; settings: read-out: Ratio CC50/EC50
[7] = system: Human immunodeficiency virus 1; assay: Antiviral activity against HIV1 NL4-3 infected in human MT2 cells measured after 3 to 4 days by luciferase reporter gene assay; assay type: functional, organism-based; settings: Human immunodeficiency virus 1, NL4-3, MT2
[8] = Stability of the compound in human liver microsomes assessed as parent compound remaining at 0.5 uM measured after 10 mins in presence of NADPH by LC-MS/MS analysis; assay type: ADME, Microsome; settings: read-out: Stability
Method in brief: (§2)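 CYP-mediated turnover: 0.5 μM compound with human or rat liver microsomes (1 mg/mL) in 100 mM sodium phosphate pH 7.4, 6.6 mM MgCl2, 37 °C; started with NADPH, DMSO 0.014%. Samples quenched at 0 and 10 min; parent remaining by LC-MS/MS; duplicate.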

[9] = Permeability of the compound in pH 7.4 buffer at 100 uM measured after 4 hrs by sandwich-PAMPA; assay type: ADME; settings: read-out: permeability
Method in brief: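 Parallel artificial membrane permeability: compound at 100 μM in donor buffer pH 7.4, permeating to acceptor through artificial membrane over 4 h; donor, acceptor and t0 solutions read by UV plate reader; triplicate.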

[10] = Cmax in Sprague-Dawley rat at 1 mg/kg, iv infusion for 10 mins or 5 mg/kg, po administered via gavage by LC-MS/MS analysis; assay type: ADME, organism-based; settings: in vivo; method in brief: as §1
[11] = system: Human immunodeficiency virus 1; assay: Antiviral activity against HIV1 NL4-3 infected in human MT2 cells measured after 3 to 4 days in presence of human serum albumin by luciferase reporter gene assay; assay type: functional, organism-based; settings: Human immunodeficiency virus 1, NL4-3, MT2
[12] = Stability of the compound in rat liver microsomes assessed as parent compound remaining at 0.5 uM measured after 10 mins in presence of NADPH by LC-MS/MS analysis; assay type: ADME, Microsome; settings: read-out: Stability; method in brief: as §2
[13] = system: Human immunodeficiency virus 1; assay: Selectivity ratio of EC50 for HIV1 NL4-3 infected in human MT2 cells in presence of human serum albumin to EC50 for HIV1 NL4-3 infected in human MT2 cells in absence of human serum albumin; assay type: functional
[14] = Volume of distribution at steady state in Sprague-Dawley rat at 1 mg/kg, iv infusion for 10 mins or 5 mg/kg, po administered via gavage by LC-MS/MS analysis; assay type: ADME, organism-based; settings: in vivo, read-out: Vdss; method in brief: as §1
[15] = Oral bioavailability in Sprague-Dawley rat at 5 mg/kg administered via gavage by LC-MS/MS analysis; assay type: ADME, organism-based; settings: in vivo; method in brief: as §1

**Q.** Which Tmax [1] does the source give for `Cc1ccccc1-c1cccc(-c2cc3nc(C)c([C@H](OC(C)(C)C)C(=O)O)c(-c4cc(F)c5c(c4C)CCCO5)n3n2)c1` here?
**A.** 3 h

**Q.** What about the CC50 at 96 h [2] of the same compound?
**A.** 28200 nM

**Q.** What about the clearance [3] of the same compound?
**A.** 7.1 mL/min/kg

**Q.** What about the half-life [4] of the same compound?
**A.** 4.1 h

**Q.** What about the AUC(0-t) [5] of the same compound?
**A.** 6.3 µM·h

**Q.** And the selectivity ratio [6]?
**A.** 4690

**Q.** And the EC50 [7]?
**A.** 6 nM

**Q.** What about the remaining at 10 min, 0.5 µM [8] of the same compound?
**A.** 95%

**Q.** What about the Papp at 4 h, 100 µM [9] of the same compound?
**A.** 47.1 ×10⁻⁶ cm/s

**Q.** And the Cmax [10]?
**A.** 1290 nM

**Q.** And the EC50 [11]?
**A.** 30 nM

**Q.** What about the remaining at 10 min, 0.5 µM [12] of the same compound?
**A.** 97%

**Q.** And the “Ratio EC50” value [13]?
**A.** 5

**Q.** And the Vd [14]?
**A.** 0.5 L/kg

**Q.** And the bioavailability [15]?
**A.** 32%
